The full list was thinned out, with hits kept by preference.
L major viab – inhibitors of Leishmania major promastigote growth. inhibition, % at 10 µM. Leishmania major promastigotes, resazurin fluorescence viability. 200,000 tested, 9% active; in the data active = inhibition above about 50%;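 also: promastigotes grown with compound for 44 hours at 28 °C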
CHOP UPR activ – apoptotic UPR (CHOP) activation. AID 449763. activation, % at 10 µM. 330,000 tested, 0.34% active. CHO-CHOP luciferase reporter, luminescence; percent of tunicamycin response over DMSO baseline;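 active = at 10 µM dose, activation of 40% or more, normalized to positive control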
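System: CHO-CHOP luciferase reporter cell line; amount: 500 cells/well; buffer or medium: F12 medium containing 10% fetal bovine serum; incubation: 6 h compound exposure at 37 °C after overnight seeding; measured by: luciferase luminescence after 10 min with Steady-Glo reagent; evaluation: % reporter activation, DMSO baseline versus tunicamycin full activation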
UPR XBP1 act – activators of adaptive arm of unfolded protein response (XBP1); CHO-XBP1 luciferase reporter, IRE1-XBP1 UPR activation, luminescence; percent of tunicamycin response, DMSO as zero; activation, % at 20 µM; 330,000 tested, 0.33% active;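 active = versus positive control, 20 µM dose yields 30% or more activation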
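incubation = overnight seeding at 37 °C, 6 h compound treatment at 37 °C | assay system = CHO-XBP1 cells stably carrying IRE1-XBP1-driven luciferase reporter | input = 1000 cells per well | detection = luciferase luminescence | dosing = single point, 20 µM final compound, 1% DMSO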
T cruzi repl – T. cruzi replication inhibition; T. cruzi beta-gal in NIH3T3, luminescence, 90 h; inhibition, % (concentration not given with the values); 300,000 tested, 1.4% active; AID 1885;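 active = mean inhibition across valid replicates above about 55%, limit read from the data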;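 also: signal also drops with host cell toxicity which is not excluded here; higher percent means less beta-gal luminescence so fewer parasites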
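Assay system: NIH/3T3 fibroblasts plus reporter T. cruzi. Amount: NIH/3T3 cells, 5,000 per well. Buffer or medium: DMEM, 2% fetal bovine serum. Doses: compound pinned at 50 nL/well, DMSO. Schedule: ≥90 h infection period, 3 h prior cell attachment. Signal: luminescent β-galactosidase signal after 60 min lysis. Read-out: parasite load inhibition, %.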
CHOP inhibitor – CHOP inhibition in unfolded protein response; CHO-K1 CHOP-promoter luciferase, tunicamycin-induced, 15-18 h; inhibition, % at 10 µM; 220,000 tested, 3.8% active; AID 2732;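 active = compounds that reduced the stress-induced luciferase reporter signal by more than about 70% of percent inhibition, limit read from the data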
Dynein cargo inh – dynein cargo transport inhibition; 220,000 tested, 0.47% active; 3617.4 mouse cells, GR-EGFP nuclear translocation imaging; test concentration mostly 20 µM; stimulated with dexamethasone, 1 µM; active compounds read low; z-score, hits read low;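 active = plate z-score of nuclear minus cytoplasmic receptor signal below a set negative limit, without overly bright fluorescence or cell loss, cut at about -3.5 in these data, passing the limit was not always enough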;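 also: z-score of nuclear minus cytoplasmic ring GR-EGFP intensity difference per well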
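Buffer or medium: tetracycline-free induction medium containing charcoal-stripped FBS / Reagent: dexamethasone agonist, 1.0 µM final, for 30 min / Technique: automated 10x imaging of fixed Hoechst-stained cells / Times: induction 48 h, compound 1 h, agonist 30 min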
CHOP inh conf – confirmation of CHOP induction inhibitors; shares compounds with CHOP inhibitor; CHO-CHOP promoter luciferase reporter, tunicamycin-induced, luminescence; inhibition, % at 10 µM; 2,100 tested, 45% active;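 active = mean of three repeat readings of reporter signal inhibition above a set limit, cut at about 70% in these data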
UPR CHOP confirm – confirmation of apoptotic unfolded protein response (CHOP) activators. shares compounds with CHOP UPR activ. CHO-CHOP cells, CHOP-luciferase reporter luminescence; percent of tunicamycin response, DMSO as zero. activation, % at 10 µM. 1,000 tested, 64% active. AID 463112; in the data active = activation above about 33%
UPR XBP1 confirm – adaptive UPR (XBP1) activation, confirmed. shares compounds with UPR XBP1 act. CHO-XBP1 IRE1-XBP1 luciferase reporter, luminescence. activation, % at 20 µM. 1,000 tested, 63% active;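 active = reporter signal at least 30% of the positive control's activation in two or more of four replicate wells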
Each line names hits and unclear results; the compound was inactive in the other large screens (follow-up assays come after a bar, where shown).

CCOc1ccc(-c2nnc(SCC(=O)Nc3ccc4c(c3)c3ccccc3n4CC)n2N)cc1	CHOP UPR activ 115.7, UPR XBP1 act 215.5, CHOP inhibitor 97.8 | CHOP inh conf inactive | UPR CHOP confirm 46.5 | UPR XBP1 confirm 191.4
COc1ccc(OC)c2sc(NC(=O)c3ccc(Cl)s3)nc12	UPR XBP1 act 96.6, CHOP inhibitor 103.0 | CHOP inh conf 85.8 | UPR XBP1 confirm inactive
COc1ccc(NC(=O)CCCn2cnc3ccccc3c2=O)cc1	none (no result: L major viab, CHOP inhibitor, Dynein cargo inh)
COc1cc([N+](=O)[O-])cc(/C=N/NC(=O)c2ccc(NC(=O)c3ccc(C)cc3)cc2)c1O	CHOP UPR activ 49.0, UPR XBP1 act 37.6, CHOP inhibitor 105.1 | CHOP inh conf inactive | UPR CHOP confirm 64.0 | UPR XBP1 confirm 44.5
Cn1ncc(Cl)c1C(=O)N1CCN(C(=O)c2ccco2)CC1	none (no result: CHOP UPR activ, UPR XBP1 act)
O=C(NCC1OCCc2ccccc21)c1ccc(NC(=O)c2ccc(Cl)cc2)cc1 (stereo unspecified)	UPR XBP1 act 38.0, CHOP inhibitor 103.3 | CHOP inh conf inactive | UPR XBP1 confirm inactive
Cc1cc(OCC(=O)NCCc2ccc(Cl)cc2)c2c(C)cc(=O)oc2c1	none (no result: L major viab, CHOP inhibitor, Dynein cargo inh)
Cc1cccc(OCc2n(CC(=O)OC3CC(C)CCC3C(C)C)c3ccccc3[n+]2C)c1 (stereo unspecified)	L major viab 100.5, UPR XBP1 act 32.5, T cruzi repl 64.5, CHOP inhibitor 108.8 | CHOP inh conf 77.7 | UPR XBP1 confirm inactive
CC1CCc2c(sc3ncn(CCO)c(=O)c23)C1 (stereo unspecified)	none
COc1ccccc1-c1cn[nH]c1-c1ccc(OCc2ccc([N+](=O)[O-])cc2)cc1O	UPR XBP1 act 41.8, CHOP inhibitor 99.1 (no result: L major viab) | CHOP inh conf inactive | UPR XBP1 confirm inactive
O=C(Cn1c2ccc(F)cc2c2nc3n(c(=O)c21)CCS3)Nc1ccc(Cl)cc1F	UPR XBP1 act 81.8, CHOP inhibitor 96.4 | CHOP inh conf inactive | UPR XBP1 confirm 33.5
COc1ccc(NC(=O)c2cc3c(=O)n(C)c4ccccc4c3n2C)cc1OC	none
CC(=O)N/C(=C\c1ccccc1)C(=O)OC/C=C/c1ccccc1	none (no result: L major viab, CHOP inhibitor, Dynein cargo inh)
CC(C)CC(NC(=O)c1ccc(Cl)cc1)C(=O)OCC(=O)c1ccc2c(c1)NC(=O)CO2 (stereo unspecified)	L major viab 63.7, UPR XBP1 act 49.2, CHOP inhibitor 106.8 | CHOP inh conf 74.1 | UPR XBP1 confirm 99.0
O=c1[nH]c2cc3c(cc2cc1CN(Cc1ccccc1)Cc1nnnn1Cc1ccco1)OCCO3	none (no result: CHOP UPR activ, UPR XBP1 act)
Cc1nn(Cc2c(Cl)cccc2Cl)c(C)c1NC(=O)c1cn(-c2ccccc2)nc1-c1ccccc1	L major viab 83.5, CHOP UPR activ 145.6, UPR XBP1 act 77.8, CHOP inhibitor 109.3 | CHOP inh conf 106.1 | UPR CHOP confirm 75.9 | UPR XBP1 confirm 85.0
C=CCn1c(O)c(C2=c3ccccc3=NC2=O)sc1=Nc1ccc(O)cc1	UPR XBP1 act 33.5, CHOP inhibitor 104.3 (no result: L major viab) | CHOP inh conf inactive | UPR XBP1 confirm 32.3
CCc1nc(N=Nc2c(O)[nH]c3ccccc23)c2c3c(sc2n1)CCC3	L major viab 82.5, CHOP UPR activ 94.4, UPR XBP1 act 34.9, CHOP inhibitor 100.8 | CHOP inh conf inactive | UPR CHOP confirm 75.9 | UPR XBP1 confirm 167.8
COc1ccc(-c2cc(C(F)(F)F)nc(SCC(=O)Nc3ccc4c(c3)OCO4)n2)cc1	UPR XBP1 act 55.2, CHOP inhibitor 98.8 | CHOP inh conf inactive | UPR XBP1 confirm inactive

Source: PubChem (several laboratories)
